Compound activity (PubChem BioAssay)
Only some compounds are listed: those with a hit (about 2.3% of all), similar ones and a draw of the others.
OXTR potentiate – potentiators of human oxytocin receptor; P30559; activation, % at 3 µM; actives 0.061% (n = 320,000); AID 2445; CHO-OTR cells, Fluo-8 calcium fluorescence, potentiator mode; 0% = oxytocin EC15, 100% = EC100;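 active = activation above that plate's cutoff, the mean activation of tested compounds plus 3 SD, cut at about 6.6% in these data, passing the limit was not always enough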;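 also: 100% uses oxytocin at 75 nM as the full agonist control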
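test system = CHO-OTR cells, human receptor | compound = single-point 3.0 µM | schedule = 6 min compound pre-incubation at room temperature, 100 s kinetic read | signal = Fluo-8 no-wash calcium dye fluorescence, excitation 470-495 nm, emission 515-575 nm | repeats = single well per compound, singlicate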
TAAR1 antag – human TAAR1 antagonism. CHO RD-HGA16 TAAR1, Fluo-8 calcium fluorescence, antagonist. inhibition, % at 3 µM. actives 1.5% (n = 360,000). AID 624466;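 active = inhibition above a per-plate cutoff, the mean inhibition of test compounds on that plate plus 3 SD, cut at about 49% in these data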;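 also: 0% = DMSO plus EC80 beta-PEA response and 100% = DMSO alone without agonist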
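Assay system: RD-HGA16 CHO cells with stable hTAAR1 and Gα16 / Reagent: EC80 β-phenethylamine stimulus / Doses: 3 µM, single point / Timing: dye loading 75 min at 37 °C, then 30 min room temperature / Measured by: Fluo-8 intracellular calcium dye fluorescence, real-time kinetic reads / Controls: vehicle wells and EC80 agonist wells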
OXTR ag – human OXTR agonism; AID 2435; CHO-OTR cells, Fluo-8 calcium fluorescence; normalized: DMSO 0%, oxytocin 100%; actives 0.32% (n = 320,000); activation, % at 3 µM;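 active = activation above the mean of all tested compounds plus 3 SD, cutoff set per screening run, cut at about 20% in these data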;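 also: peak over basal fluorescence ratio from a 100 s FLIPR kinetic read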
V1aR counter – V1a receptor agonism, counter-screen for OXTR agonists | activation, % at 3 µM | actives 0.25% (n = 320,000) | P37288 | CHO-V1R cells, Fluo-8 calcium fluorescence, agonist mode; 0% DMSO, 100% 3 nM vasopressin;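 active = activation above the mean activation of all tested compounds plus 3 SD, per screening run, cut at about 20% in these data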;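 also: signal is peak over basal fluorescence ratio across a 100 second FLIPR read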
Target sequence (P37288 whole entry, looked up): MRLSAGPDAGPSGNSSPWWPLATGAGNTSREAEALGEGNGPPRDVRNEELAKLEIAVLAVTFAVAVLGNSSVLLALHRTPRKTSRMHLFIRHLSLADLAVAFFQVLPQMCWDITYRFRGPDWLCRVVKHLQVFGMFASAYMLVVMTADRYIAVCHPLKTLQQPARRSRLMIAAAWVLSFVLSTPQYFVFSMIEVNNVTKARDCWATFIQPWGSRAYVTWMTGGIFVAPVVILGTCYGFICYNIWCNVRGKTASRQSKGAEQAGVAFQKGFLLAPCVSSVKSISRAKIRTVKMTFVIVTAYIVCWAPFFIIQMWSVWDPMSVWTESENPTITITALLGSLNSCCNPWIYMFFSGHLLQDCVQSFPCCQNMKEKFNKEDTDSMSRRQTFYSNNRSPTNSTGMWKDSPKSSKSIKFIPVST
TAAR1 ag – human TAAR1 agonism | actives 0.99% (n = 360,000) | CHO RD-HGA16 TAAR1, Fluo-8 calcium fluorescence; vehicle wells 0%, saturating PEA agonist 100% | Q96RJ0 | activation, % at 3 µM;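 active = activation above the mean activation of all test compounds in the run plus 3 SD, cut at about 38% in these data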
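Test system: RD-HGA16 (CHO) cells co-expressing Gα16 and hTAAR1; dosing: one-point dosing at 3 µM (nominal); timing: 17-24 h seeding, 75 min 37 °C dye, 30 min RT; signal: kinetic Fluo-8 calcium fluorescence; read-out basis: % activation relative to PEA EC100 response; controls: DMSO and PEA EC100; replicates: n 1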
OXTR ag confirm – confirmation of human oxytocin receptor agonists; shares compounds with OXTR ag; CHO-OTR cells, Fluo-8 calcium fluorescence, agonist; activation, % at 3 µM; actives 20% (n = 390); AID 434963;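 active = mean activation above about 20% derived from the earlier single-dose screen, limit read from the data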;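 also: peak over minimum fluorescence ratio per well during a 100 second FLIPR read; 0% = DMSO alone and 100% = oxytocin high control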
V1R ag counter 3x – V1R agonism in triplicate, counter-screen for OXTR agonists | shares compounds with OXTR ag | CHO-V1R cells, Fluo-8 calcium fluorescence, agonist | activation, % at 3 µM | actives 10% (n = 390) | AID 434991;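 active = mean activation over triplicate exceeds the hit threshold set in the earlier primary screen, cut at about 20% in these data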;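 also: peak over basal fluorescence ratio within a 100 second read; 0% = DMSO alone and 100% = 3 nM vasopressin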
Numbers without * were called inactive.

How did Cc1cccc(OCC(=O)N(Cc2ccco2)C2CCS(=O)(=O)C2)c1 (centres undefined) do in these assays?
OXTR potentiate: -4.0; TAAR1 antag: -14.1; OXTR ag: -0.4; V1aR counter: 0.8; TAAR1 ag: 1.8

Results for O=C(NCc1ccc(OC(F)(F)F)cc1)c1cccc2c1C(=O)c1ccc(N3CCC(Cc4ccccc4)CC3)cc1S2(=O)=O ?
OXTR potentiate: -2.2; TAAR1 antag: 14.8; OXTR ag: 22.8*; V1aR counter: 6.2; TAAR1 ag: 3.5; OXTR ag confirm: 22.2*; V1R ag counter 3x: 26.5*

How did O=C(C1CCCCC1)N1CCCc2ccccc21 do in these assays?
OXTR potentiate: -19.6; TAAR1 antag: -9.9; OXTR ag: 29.6*; V1aR counter: -1.1; TAAR1 ag: 6.0; OXTR ag confirm: 5.2; V1R ag counter 3x: -0.5

How did Cc1cc(OCCOCCNCc2ccccc2)ccc1C(C)C do in these assays?
OXTR potentiate: -15.1; TAAR1 antag: -1.9; OXTR ag: 21.6*; V1aR counter: 10.9; TAAR1 ag: 32.0; OXTR ag confirm: 3.4; V1R ag counter 3x: 0.6

How did c1ccc2c(c1)CC(N1CCCCC1)c1ccccc1S2 (centres undefined) do in these assays?
OXTR potentiate: 15.4; TAAR1 antag: -17.4; OXTR ag: -1.0; V1aR counter: -1.6; TAAR1 ag: -1.9

What do the screens show for `Cc1cccc(NC(=O)c2cccc(N3C(=O)C4CCC(C)CC4C3=O)c2)c1C` (centres undefined)?
OXTR potentiate: -8.7; TAAR1 antag: 25.4; OXTR ag: 2.8; V1aR counter: 11.2; TAAR1 ag: 5.5

What do the screens show for `Cc1ccccc1C(=O)Oc1ccc(-c2csnn2)cc1`?
OXTR potentiate: -9.6; TAAR1 antag: 21.6; OXTR ag: 0.8; V1aR counter: -1.7; TAAR1 ag: 1.4

How did C=CCOC(=O)C1=C[C@@H](c2ccc(C(F)(F)F)cc2)[C@H](CCCO)[C@@H](OCC)O1 do in these assays?
OXTR potentiate: -8.9; TAAR1 antag: 6.0; OXTR ag: 20.1*; V1aR counter: -1.5; TAAR1 ag: 6.8; OXTR ag confirm: -0.9; V1R ag counter 3x: -0.1

Results for CC(=O)Nc1ccc(S(=O)(=O)Oc2ccc(N3C(=O)C4CCCCC4C3=O)cc2)cc1 (centres undefined) ?
OXTR potentiate: -10.5; TAAR1 antag: 16.4; OXTR ag: 23.7*; V1aR counter: 16.9; TAAR1 ag: 34.2; OXTR ag confirm: 14.4; V1R ag counter 3x: 14.4

How did COC1=CC(=Cc2c(N)n3nc(CC(=O)N4CCOCC4)sc3nc2=O)C=C(OC)C1=O do in these assays?
OXTR potentiate: -0.2; TAAR1 antag: -2.1; OXTR ag: 20.5*; V1aR counter: 7.9; TAAR1 ag: 8.3; OXTR ag confirm: 55.2*; V1R ag counter 3x: 96.9*

Results for c1ccc2c(c1)OCCOCCOCCOCCOCCOc1ccccc1OCCOCCOCCO2 ?
OXTR potentiate: -10.6; TAAR1 antag: 26.1; OXTR ag: 21.0*; V1aR counter: 13.2; TAAR1 ag: 14.4; OXTR ag confirm: 10.2; V1R ag counter 3x: 11.9

Results for NS(=O)(=O)c1ccc(CCNC(=O)COC(=O)/C=C/c2cc(Br)ccc2F)cc1 ?
OXTR potentiate: -4.4; TAAR1 antag: 11.9; OXTR ag: 4.1; V1aR counter: 7.6; TAAR1 ag: 8.3

What do the screens show for `COc1cccc(CNC(=O)CC2C(=O)NCCN2CCCc2ccccc2)c1` (centres undefined)?
OXTR potentiate: -0.7; TAAR1 antag: -14.6; OXTR ag: -0.1; V1aR counter: -0.1; TAAR1 ag: 18.7

What do the screens show for `O=[N+]([O-])c1ccccc1N/N=C/c1c[nH]c2ccccc12`?
OXTR potentiate: -14.2; TAAR1 antag: 1.0; OXTR ag: -1.0; V1aR counter: -0.3; TAAR1 ag: -1.8
